Source: PubChem (several laboratories)
Rows were chosen to be rich in hits. Some 1.6% of all compounds tested hit in one or more screens of this group.
VLA-4 inh – inhibition in a human VLA-4 binding assay; VLA-4 expressing cells, ligand binding flow cytometry; hit rate 0.2% among 330,000; AID 2557; inhibition, % (about 7 µM as worked out from the volumes in the protocol); P13612; in the data active means inhibition above about 50%
Target sequence (P13612 whole entry, looked up): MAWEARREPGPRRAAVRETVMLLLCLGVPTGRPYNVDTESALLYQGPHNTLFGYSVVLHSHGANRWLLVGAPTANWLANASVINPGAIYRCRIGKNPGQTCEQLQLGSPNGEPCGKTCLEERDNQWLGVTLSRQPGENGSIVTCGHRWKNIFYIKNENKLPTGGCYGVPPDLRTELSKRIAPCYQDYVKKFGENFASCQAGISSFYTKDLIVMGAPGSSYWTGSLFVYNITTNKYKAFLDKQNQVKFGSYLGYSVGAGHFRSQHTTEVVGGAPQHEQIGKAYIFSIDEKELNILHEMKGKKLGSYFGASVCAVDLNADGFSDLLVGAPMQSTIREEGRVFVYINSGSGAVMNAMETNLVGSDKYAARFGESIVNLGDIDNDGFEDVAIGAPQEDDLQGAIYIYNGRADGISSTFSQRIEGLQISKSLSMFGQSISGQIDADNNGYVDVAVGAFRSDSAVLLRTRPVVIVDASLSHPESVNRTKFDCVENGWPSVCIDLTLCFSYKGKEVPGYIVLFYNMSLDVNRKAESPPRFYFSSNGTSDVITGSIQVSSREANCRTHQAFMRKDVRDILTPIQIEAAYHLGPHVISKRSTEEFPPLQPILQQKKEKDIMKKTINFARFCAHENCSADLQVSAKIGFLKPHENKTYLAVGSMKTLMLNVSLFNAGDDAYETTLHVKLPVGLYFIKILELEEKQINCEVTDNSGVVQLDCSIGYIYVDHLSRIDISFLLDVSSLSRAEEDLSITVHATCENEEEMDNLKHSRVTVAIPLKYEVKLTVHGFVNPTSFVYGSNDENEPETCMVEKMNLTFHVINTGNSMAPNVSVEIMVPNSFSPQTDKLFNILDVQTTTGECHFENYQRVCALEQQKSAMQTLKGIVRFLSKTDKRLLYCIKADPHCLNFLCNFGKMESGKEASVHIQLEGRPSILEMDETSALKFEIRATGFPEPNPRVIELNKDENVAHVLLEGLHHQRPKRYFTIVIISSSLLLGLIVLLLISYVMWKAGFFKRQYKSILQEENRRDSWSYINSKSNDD
Rev-erbA mod – Rev-erb alpha (human) modulation; P20393; AID 1259318; activity, % at 10 µM; hit rate 0.79% among 370,000; Rev-erbα–FITC-DNA binding, fluorescence polarization, 90 min;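 active means activity above about 14%, limit read from the data; passing the limit was not always enough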;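 further: 0% = DMSO wells with 35 nM protein and 100% = DMSO wells with 750 nM protein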
NR2E3 ag-1 – agonists of human nuclear receptor NR2E3. GST-NR2E3/biotin-RetCOR TR-FRET, 1536-well. inhibition of corepressor binding, % at 4.78 µM. hit rate 0.12% among 320,000;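 active means percent inhibition above the cutoff of mean plus 3 SD of all tested compounds, set per screening campaign, cut at about 20% in these data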;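 further: 0% = DMSO wells and 100% = biotin wells as full block of FRET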
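Material: NR2E3–RetCOR corepressor complex / Amount: 1.35 nM GST-NR2E3 / Medium: Tris pH 7.5 / Compound: single nominal compound dose of 4.8 µM / Incubation: 5 h at 4 °C / Technique: TR-FRET, Eu(K)-anti-GST donor, streptavidin-D2 acceptor, ex 340, em 617/671 nm / Read-out basis: percent loss of FRET ratio relative to control wells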
NR2E3 ag-2 – activates human NR2E3 receptor | Q9Y5X4 | CHO-S Gal4-NCOR/VP16-NR2E3 two-hybrid, luciferase | hit rate 0.35% among 360,000 | inhibition of corepressor binding, % at 3.98 µM;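 active means inhibition above the mean of all tested compounds plus 3 SD, cut at about 70% in these data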;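 further: 0% = DMSO with NR2E3 transfected cells and 100% = cells lacking NR2E3 construct; higher means lower luciferase signal from less NR2E3 corepressor binding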
PG9 Ab binder – small molecules binding HIV-1 gp120 antibody PG9. inhibition, % at 6.7 µM. TR-FRET gp120-PG9 antibody binding. hit rate 0.43% among 360,000; in the data active means inhibition above about 8.5%
PG9 binder conf – confirmation of small molecules binding HIV-1 gp120 antibody PG9; shares compounds with PG9 Ab binder; TR-FRET PG9 antibody binding, biochemical; inhibition, % at 6.7 µM; hit rate 90% among 1,500; in the data active means inhibition above about 9%
PGV04 Ab binding – counter-screen for PG9 binders: binding control antibody PGV04 | shares compounds with PG9 Ab binder | TR-FRET PGV04 antibody-gp120 binding, biochemical | inhibition, % at 6.7 µM | hit rate 95% among 1,500; in the data active means inhibition above about 9.5%
PG9 binder DR – small molecules binding HIV-1 gp120 antibody PG9. AID 651848. 95 tested, under 10 active. TR-FRET PG9 antibody-gp120 binding inhibition. IC50, µM. shares compounds with PG9 Ab binder; in the data active means IC50 below about 10 µM
PGV04 binding DR – binds control antibody PGV04 in PG9 counter-screen; TR-FRET binding to control antibody PGV04; IC50, µM; shares compounds with PG9 Ab binder; hit rate 20% among 95
PG126 binding DR – counter-screen for PG9 binders: binding to control antibody PG126. AID 651939. shares compounds with PG9 Ab binder. hit rate 20% among 95. IC50, µM. TR-FRET binding to antibody PG126, counterscreen
NR1D1 mod conf – Rev-erb alpha (human) modulation, hit confirmation. Rev-erb alpha FITC-DNA binding, fluorescence polarization, 90 min. activation, % at 25 µM. hit rate 61% among 3,000. shares compounds with Rev-erbA mod;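 active means activation at or above a set limit, or at least 3 SD above the negative control mean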;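 further: 0% = 35 nM protein with DMSO and 100% = 750 nM protein high control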
RORg counter – counter-screen for Rev-erb alpha modulators: RORgamma DNA binding | shares compounds with Rev-erbA mod | IC50, µM | purified RORgamma protein-FITC-DNA binding, fluorescence polarization | hit rate 8% among 910 | AID 1259320;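 active means Compounds whose fitted half-maximal concentration for disrupting protein-DNA binding is below 10 micromolar; the record names Rev-erb in its text, so the target is in doubt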
* hit, by the source's call; i = inactive; nt = no result shown. Unless noted, no stated cut-off is given here; in the data, active means IC50 below about 9 µM; inactive means the rest.

SMILES	VLA-4 inh	Rev-erbA mod	NR2E3 ag-1	NR2E3 ag-2	PG9 Ab binder	PG9 binder conf	PGV04 Ab binding	NR1D1 mod conf	others
O=C(COc1ccc2ccccc2c1Br)NNC(=O)Nc1ccccc1	23.9	281.1*	-60.8	-8.8	36.7*	41.3*	48.3*	380.7*	RORg counter=4.04*
Cc1cc(OC(=O)c2cc(Cl)ccc2Cl)c([N+](=O)[O-])c(=O)[nH]1	14.8	3.7	-0.9	-13.3	30.3*	7.5	11.2*	nt
O=C(Nc1ccc(Br)cn1)c1ccc2ccccc2c1	0.5	2.8	1.2	-91.4	-0.2	nt	nt	nt
C=CCN1C=C2C(=O)C(C)(OC(=O)c3ccc(OC)cc3)C(=O)C(c3ccco3)=C2C=C1CCCC (stereo not drawn)	34.3	-3.6	14.0	9.3	9.7*	15.8*	19.7*	nt
CCc1nc(Nc2cc(OC)ccc2OC)c2oc3ccccc3c2n1	-7.5	22.1*	4.8	-56.2	13.4*	20.0*	25.2*	12.1
O=C(Nc1cccc(S(=O)(=O)NC2=NCCC2)c1)c1ccc(C(F)(F)F)cc1	8.9	-0.5	nt	-58.2	-1.0	nt	nt	nt
O=C(c1cc([N+](=O)[O-])ccc1N1CCCC1)N1CCCC1	7.8	7.2	-4.4	11.1	-0.7	nt	nt	nt
Cc1ccc(OCC(=O)Nc2ccc(S(=O)(=O)Nc3ccccn3)cc2)cc1C	-2.6	28.6*	14.1	-6.1	49.9*	40.9*	45.2*	21.6*
COC(=O)[C@@H]1CC(=O)O[C@H](C)C/C=C/C=C/[C@H](O)[C@H](C)C[C@H](CC=O)[C@H](OC2O[C@H](C)[C@@H](OC3C[C@@](C)(O)[C@@H](OC(=O)CC(C)C)[C@H](C)O3)[C@H](N(C)C)[C@H]2O)[C@H]1OC (stereo partly drawn)	nt	-2.8	nt	nt	nt	nt	nt	nt
COc1ccc(CNC(=O)c2ccc(-c3ccccc3)cc2)cc1	12.8	nt	0.3	-83.5	4.6	nt	nt	nt
Cc1ccc2nc(NC(=O)CSc3ncnc4c3oc3ccccc34)sc2c1	nt	9.0	nt	-0.4	-5.9	nt	nt	nt
Cc1ccc(NC(=O)c2ccc(Cl)c(N3C(=O)CCC3=O)c2)cc1	8.2	-2.5	2.4	-35.2	0.4	nt	nt	nt
Cc1ccccc1Cn1cc(CN2[C@@H](CC(C)C)COc3cc(Br)ccc3S2(=O)=O)nn1	nt	1.4	nt	nt	nt	nt	nt	nt
CN(C)C1(CNC(=O)CC(NC(=O)c2ccccc2Cl)c2ccccc2)CCCCC1 (stereo not drawn)	-17.0	9.3	3.8	-24.7	17.2*	8.9*	9.6*	nt
Cc1cc(C)cc(OCc2nc3ncc(Br)cc3[nH]2)c1	17.8	61.9*	4.4	-70.7	34.4*	47.4*	62.6*	38.5*	RORg counter=>40
CCOc1ccccc1CNC(=O)C1CCN(c2nnc(C)c3c(C)n(-c4ccc(C)cc4)nc23)CC1	-6.6	44.1*	-14.2	17.8	9.3*	12.4*	33.1*	33.8*	RORg counter=>40
CCOc1cccc(NC(=O)CSc2nc(C)c3c(c2C#N)CCCC3)c1	9.9	19.3	6.6	-13.8	12.0*	15.5*	28.6*	nt
COc1cc(C(=O)Nc2cc(Cl)ccc2-n2cncn2)ccc1OC(F)F	5.3	31.3*	-2.1	6.5	10.2*	22.7*	38.2*	16.0
Cc1ccc(C(C)NC(=S)NC2CCCCC2)c(C)c1 (stereo not drawn)	-1.0	1.8	nt	4.3	-2.5	nt	nt	nt
Cc1ccc2c(COC(=O)CNS(=O)(=O)c3ccccc3)cc(=O)oc2c1	7.8	2.7	nt	6.2	1.8	nt	nt	nt
O=c1sc(N2CCN(c3ccc(F)cc3)CC2)nc2ccsc12	-8.7	146.1*	-1.1	-54.0	23.4*	57.1*	82.5*	95.7*	RORg counter=>40
O=C(CSc1nnc2ccccn12)Nc1ccc2c(c1)OCO2	0.2	5.0	-1.7	-12.2	-0.7	nt	nt	nt
CN(c1ccccc1)S(=O)(=O)c1cccc(Cl)c1Cl	-4.2	5.4	-1.4	0.0	1.1	nt	nt	nt
COC(=O)c1ccc(NC(=O)c2ccc3nc(C)sc3c2)cc1	-15.1	38.8*	-2.3	-113.2	28.8*	31.6*	49.1*	17.8*
CCOC(=O)c1c(C2CC2)csc1NC(=O)COC(=O)c1ccc[n+]([O-])c1	16.4	-0.8	3.0	-7.8	-1.1	nt	nt	nt
SMILES	VLA-4 inh	Rev-erbA mod	NR2E3 ag-1	NR2E3 ag-2	PG9 Ab binder	PG9 binder conf	PGV04 Ab binding	NR1D1 mod conf	others
Cc1ccccc1NC(=O)c1sc(NC(=O)COc2ccccc2)c(C#N)c1C	-8.3	73.8*	1.5	-9.8	34.4*	36.8*	52.5*	58.1*	RORg counter=>40
COC(=O)[C@@]12CCCCC3=C1N(CCC3)C(=O)[C@H]2CC(=O)N1CCN(C(=O)c2ccco2)CC1	nt	2.4	nt	nt	nt	nt	nt	nt
C[C@@H](NC(=O)c1ncn2c1c(=O)[nH]c1ccc(Br)cc12)c1ccccc1	nt	131.6*	nt	-13.2	18.3*	46.4*	53.8*	23.1*
COC(=O)c1c(NC(=O)CN2C(=O)NC3(CCc4ccccc4C3)C2=O)sc2c1CCCCC2 (stereo not drawn)	5.9	30.4*	1.8	-18.5	15.0*	21.9*	34.3*	25.8*
NS(=O)(=O)c1ccc(CCNC(=O)CCCCCn2c(=S)[nH]c3ccc(Br)cc3c2=O)cc1	26.6	41.0*	5.9	9.5	29.5*	28.3*	25.8*	15.9	PG9 binder DR=i;PGV04 binding DR=i;PG126 binding DR=i
Cc1nc2sccn2c(=O)c1S(=O)(=O)Nc1cccc(Cl)c1C	-0.3	2.1	-1.8	-13.0	9.8*	15.6*	15.9*	nt
CCOc1ccc(NC(=O)NC2CC(=O)N(c3ccc(OC)cc3)C2)cc1 (stereo not drawn)	2.2	-0.1	0.9	19.7	-0.7	nt	nt	nt
COC(=O)c1cc(Br)c(=O)n(-c2ccccn2)c1	-0.6	-0.8	0.1	21.5	0.9	nt	nt	nt
Cc1ccc2[nH]c(=O)c(COC(=O)c3cccs3)cc2c1	7.2	33.2*	17.6	-38.8	17.8*	49.8*	66.2*	20.8*
CCOc1cc(C)c(Cl)cc1S(=O)(=O)n1ccnc1	-4.7	3.3	2.1	-0.2	-0.7	nt	nt	nt
O=C(C(=O)N1CCCCCC1)c1c[nH]c2ccccc12	2.9	3.5	nt	-13.0	-1.8	nt	nt	nt
CCCOc1ccc2cc(C(=O)NCc3ccccc3)c(=O)oc2c1	-8.9	69.8*	6.9	-5.9	10.7*	38.4*	56.4*	28.8*
Cc1ccccc1CC(=O)Nc1nnc(-c2cccnc2)s1	nt	-3.1	nt	nt	nt	nt	nt	nt
Cc1cccc(Cn2cc(COC(=O)N3CCOCC3)nn2)c1	nt	-2.2	nt	nt	nt	nt	nt	nt
